Experiments:
[1] = target: Long-chain fatty acid transport protein 1 (Homo sapiens, UniProt Q6PCB7); assay: Inhibition of human recombinant FATP1 acyl-coA synthetase activity using [14C]oleic acid as substrate
[2] = target: Long-chain fatty acid transport protein 1 (Mus musculus, UniProt Q60714); assay: Inhibition of mouse recombinant FATP1 acyl-coA synthetase activity using [14C]oleic acid as substrate
[3] = Metabolic stability in rat blood assessed as compound remaining after 2 hrs; format: ADME, tissue-based; details: read-out: Stability
Outline: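 Test compound incubated with rat blood for 2 h; parent compound remaining (%) measured.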

[4] = tested on: Mus musculus; assay: Drug metabolism in iv dosed mouse assessed as 2-(4-ethyl-5-((phenylamino)methyl)-4H-1,2,4-triazol-3-ylthio)acetic acid formation after 5 mins by LC/MS/MS analysis; format: ADME, organism-based; details: in vivo
Outline: (§1)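 Compound dosed intravenously to mouse; blood sampled at 5 min and metabolites identified by LC–MS/MS analysis.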

[5] = tested on: Mus musculus; assay: Drug metabolism in iv dosed mouse assessed as 2-(4-ethyl-5-((phenylamino)methyl)-4H-1,2,4-triazol-3-ylthio)-N-(4-(1-hydroxypropyl)phenyl)acetamide formation after 5 mins by LC/MS/MS analysis; format: ADME, organism-based; details: in vivo; outline: as §1
[6] = target: Long-chain fatty acid transport protein 1 (Mus musculus) (UniProt Q60714); assay: Inhibition of mouse recombinant FATP1 acyl-coA synthetase activity using [14C]oleic acid as substrate at 10 uM
Outline: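 Same radiometric acyl-CoA synthetase assay with 10 μM [1-¹⁴C] oleic acid, 0.5 mM ATP, 0.5 mM CoA, 5 mM MgCl₂ in Tris-HCl pH 7.4 buffer with Triton X-100 and DTT; test compound at 10 μM, read-out as percent inhibition of ACS activity.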

[7] = tested on: Rattus norvegicus; assay: (§2) Tmax in rat at 10 mg/kg, po; format: ADME, organism-based; design: dose 10 mg/kg, route oral; details: in vivo, BLD = below limit of detection
Outline: (§3)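 Rats dosed orally at 10 mg/kg in DMA/PG/(20% HPβCD in saline) 10:10:80; plasma levels measured, values averaged from two rats.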

[8] = tested on: Rattus norvegicus; assay: (§4) Cmax in rat at 10 mg/kg, po; format: ADME, organism-based; design: dose 10 mg/kg, route oral; details: in vivo, BLD = below limit of detection; outline: as §3
[9] = tested on: Rattus norvegicus; assay: (§5) AUC in rat at 10 mg/kg, po; format: ADME, organism-based, Plasma; design: dose 10 mg/kg, route oral; details: in vivo, BLD = below limit of detection; outline: as §3
[10] = tested on: Rattus norvegicus; assay: (§6) Half life in rat at 1 mg/kg, iv; format: ADME, organism-based; design: dose 1 mg/kg, route intravenous; details: in vivo, BLD = below limit of detection
Outline: (§7)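 Intravenous dosing to rats at 1 mg/kg in DMA/PG/(20% HPβCD in saline) 10:10:80; plasma pharmacokinetic parameters averaged from two rats.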

[11] = Clearance in rat at 1 mg/kg, iv; format: ADME, organism-based; design: dose 1 mg/kg, route intravenous; details: in vivo; outline: as §7
[12] = Volume of distribution in rat at 1 mg/kg, iv; format: ADME, organism-based; design: dose 1 mg/kg, route intravenous; details: in vivo; outline: as §7
[13] = tested on: Blood; assay: Drug metabolism in rat blood assessed as 1-(2-((4-ethyl-5-((phenylamino)methyl)-4H-1,2,4-triazol-3-ylthio)methyl)benzo[d]oxazol-5-yl)propan-1-ol formation; format: ADME, tissue-based
[14] = as §2; format: ADME, organism-based; design: dose 10 mg/kg, route oral; details: in vivo; outline: as §3
[15] = as §4; format: ADME, organism-based; design: dose 10 mg/kg, route oral; details: in vivo; outline: as §3
[16] = as §5; format: ADME, organism-based, Plasma; design: dose 10 mg/kg, route oral; details: plasma; outline: as §3
[17] = as §6; format: ADME, organism-based; design: dose 1 mg/kg, route intravenous; details: in vivo; outline: as §7
[18] = Oral bioavailability in rat at 10 mg/kg; format: ADME, organism-based; details: in vivo; outline: as §3

Chain of Long-chain fatty acid transport protein 1 (Mus musculus, UniProt Q60714) (Q60714 whole entry): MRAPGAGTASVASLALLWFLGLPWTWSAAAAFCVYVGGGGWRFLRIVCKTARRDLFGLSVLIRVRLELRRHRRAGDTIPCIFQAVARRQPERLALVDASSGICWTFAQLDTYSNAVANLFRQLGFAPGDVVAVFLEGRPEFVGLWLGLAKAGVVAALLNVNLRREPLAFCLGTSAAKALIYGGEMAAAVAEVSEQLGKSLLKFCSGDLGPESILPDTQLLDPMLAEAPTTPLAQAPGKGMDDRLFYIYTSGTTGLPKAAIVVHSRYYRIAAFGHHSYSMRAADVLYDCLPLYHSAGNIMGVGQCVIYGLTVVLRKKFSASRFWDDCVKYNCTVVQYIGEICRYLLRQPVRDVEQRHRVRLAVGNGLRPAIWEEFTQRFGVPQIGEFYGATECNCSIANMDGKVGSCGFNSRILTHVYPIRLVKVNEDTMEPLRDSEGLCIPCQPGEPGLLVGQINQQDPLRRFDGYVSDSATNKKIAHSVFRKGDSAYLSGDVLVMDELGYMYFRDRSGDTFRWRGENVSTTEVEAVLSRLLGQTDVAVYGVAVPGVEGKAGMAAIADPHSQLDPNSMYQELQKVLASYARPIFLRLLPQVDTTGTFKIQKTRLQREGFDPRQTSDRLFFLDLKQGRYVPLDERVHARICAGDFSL
Chain of Long-chain fatty acid transport protein 1 (Homo sapiens, UniProt Q6PCB7) (Q6PCB7 whole entry): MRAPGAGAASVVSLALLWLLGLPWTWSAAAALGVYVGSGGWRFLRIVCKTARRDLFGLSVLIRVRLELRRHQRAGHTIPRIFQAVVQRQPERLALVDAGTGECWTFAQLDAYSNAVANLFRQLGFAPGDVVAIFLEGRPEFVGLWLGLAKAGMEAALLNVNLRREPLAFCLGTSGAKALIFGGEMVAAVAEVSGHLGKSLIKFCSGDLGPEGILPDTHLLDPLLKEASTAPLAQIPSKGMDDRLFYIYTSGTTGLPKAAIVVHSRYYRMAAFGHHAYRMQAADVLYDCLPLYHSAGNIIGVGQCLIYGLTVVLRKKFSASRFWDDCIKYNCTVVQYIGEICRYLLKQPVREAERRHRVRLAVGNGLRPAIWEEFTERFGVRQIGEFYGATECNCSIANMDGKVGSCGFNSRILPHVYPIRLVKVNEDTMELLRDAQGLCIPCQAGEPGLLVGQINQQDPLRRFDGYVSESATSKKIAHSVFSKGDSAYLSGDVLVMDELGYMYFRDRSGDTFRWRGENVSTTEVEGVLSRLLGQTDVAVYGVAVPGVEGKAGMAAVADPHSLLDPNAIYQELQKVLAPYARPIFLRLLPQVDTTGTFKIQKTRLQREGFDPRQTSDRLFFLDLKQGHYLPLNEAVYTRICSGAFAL
Chain of Long-chain fatty acid transport protein 1 (Mus musculus) (Q60714 whole entry, looked up): as the sequence (Q60714 whole entry) above

Row | Structure (SMILES) | IC50 [1] [µM] | IC50 [2] [µM] | further results
1 | CCn1c(CNc2ccccc2)nnc1SCC(=O)Nc1ccc(OC)cc1 | > 1 | > 10 | 
2 | CCOC(=O)c1ccc(NC(=O)CSc2nnc(CSCc3ccccc3)n2CC)cc1 | 7.6 | > 10 | 
3 | CCC(=O)c1ccc(NC(=O)CSc2nnc(CNc3ccccc3)n2CC)cc1 | 0.4 | 1 | remaining at 2 h [3]: 28%; Drug metabolism [4]: Active; Drug metabolism [5]: Active
4 | C=CCn1c(CNc2ccccc2)nnc1SCC(=O)Nc1ccc(OC)cc1 | 6.6 | > 10 | 
5 | CCn1c(CNc2ccccc2)nnc1SCc1nc2ccc(Cl)cc2o1 | > 1 | 5.4 | 
6 | CCC(=O)c1ccc2oc(CS(=O)(=O)c3nnc(CNc4ccccc4)n3CC)nc2c1 | 1.67 | 11.9 | remaining at 2 h [3]: 44%
7 | CCn1c(CNc2ccccc2)nnc1SCC(=O)Nc1ccc(C(=O)c2ccccc2)cc1 | > 1 | > 10 | 
8 | CCC(=O)c1ccc(NC(=O)CSc2nnc(CNc3ccccc3)n2CC)cn1 | 0.4 | 1.5 | 
9 | CCn1c(CNc2ccccc2)nnc1SCC(=O)Nc1ccc(C(C)=O)cc1 | > 1 |  | inhibition [6]: 63%
10 | CCn1c(CNc2ccccc2)nnc1SCc1nc2ccccc2o1 | > 1 | > 10 | 
11 | CCC(=O)c1ccc2oc(CSc3nnc(CNc4ccccc4)n3CC)nc2c1 | 0.19 | 0.36 | remaining at 2 h [3]: 8.9%; Tmax [7]: BLD; Cmax [8]: BLD; AUC [9]: BLD; t1/2 [10]: BLD; clearance [11]: 378 mL/min/kg; Vd [12]: 2.69 L/kg; Drug metabolism [13]: Active
12 | CCn1c(CNc2ccccc2)nnc1SCC(=O)Nc1ccc(C(=O)O)cc1 | > 1 | > 10 | 
13 | CC/C(=N/OC)c1ccc2oc(CSc3nnc(CNc4ccccc4)n3CC)nc2c1 | > 1 | > 10 | 
14 | CCOC(=O)c1ccc(NC(=O)CSc2nnc(CNc3ccccc3)n2CC)cc1 | 0.33 | 1.1 | 
15 | CCNC(=O)c1ccc(NC(=O)CSc2nnc(CNc3ccccc3)n2CC)cc1 | > 1 | > 10 | 
16 | CCn1c(CNc2ccccc2)nnc1SCc1nc2cc(F)ccc2o1 | > 1 | 7.8 | 
17 | CCn1c(CNc2ccccc2)nnc1SCC(=O)Nc1ccccc1 | > 1 | > 10 | 
18 | CCC(=O)c1ccc(N(C)C(=O)CSc2nnc(CNc3ccccc3)n2CC)cc1 | 0.58 | 2 | remaining at 2 h [3]: 1.9%
19 | CCn1c(CNc2ccccc2)nnc1SCc1nc2cc(C(F)(F)F)ccc2o1 | 0.36 | 0.36 | Tmax [14]: 19.8 min; Cmax [15]: 220 ng/mL; AUC [16]: 280 ng·h/mL; half-life [17]: 73.8 min; clearance [11]: 56 mL/min/kg; Vd [12]: 1.86 L/kg; bioavailability [18]: 9.2%
20 | CCOC(=O)c1ccc2oc(CSc3nnc(CNc4ccccc4)n3CC)nc2c1 | 0.68 | 0.84 | remaining at 2 h [3]: 0%
21 | CCn1c(CNc2ccccc2)nnc1SCC(=O)Nc1ccc(Cl)cc1 | > 1 | > 10 | 

Row | Structure (SMILES) | IC50 [1] [µM] | IC50 [2] [µM] | further results
22 | CCOC(=O)c1cccc(NC(=O)CSc2nnc(CNc3ccccc3)n2CC)c1 | > 1 | 2.9 | 
23 | CCC(=O)c1ccc2nc(CSc3nnc(CNc4ccccc4)n3CC)oc2c1 | 0.9 | 1.2 | remaining at 2 h [3]: 35%
24 | CCn1c(CNc2ccccc2)nnc1SCc1nc2cc(C)ccc2o1 | > 1 | > 10 | 
25 | CCC(O)c1ccc2oc(CSc3nnc(CNc4ccccc4)n3CC)nc2c1 (stereo not drawn) | > 1 | 3.7 | remaining at 2 h [3]: 80%
26 | CCn1c(CNc2ccccc2)nnc1SCc1nc2cc(OC)ccc2o1 | > 1 | 2.7 | 
27 | CCn1c(CNc2ccccc2)nnc1SCC(=O)Nc1ccc(C(=O)NC)cc1 | > 1 | > 10 | 
28 | CCOC(=O)c1ccc2c(c1)CCN2C(=O)CSc1nnc(CNc2ccccc2)n1CC | > 1 | > 10 | 
29 | CCn1c(CNc2ccccc2)nnc1SCc1nc2cc(C(=O)C(C)C)ccc2o1 | 0.6 | 0.52 | remaining at 2 h [3]: 42%
30 | CCn1c(CNc2ccccc2)nnc1SCC(=O)Nc1ccc(C(=O)N(C)C)cc1 | > 1 | > 10 | 
31 | CCc1ccc2oc(CSc3nnc(CNc4ccccc4)n3CC)nc2c1 | > 1 | 1.8 | 
32 | CCn1c(CNc2ccccc2)nnc1SCC(=O)Nc1ccc(C(=O)OC)cc1 | 0.54 |  | inhibition [6]: 56%
33 | CCn1c(CNc2ccccc2)nnc1SCC(=O)Nc1ccc(C(=O)OC(C)(C)C)cc1 | > 1 | > 10 | 
34 | CCC(=O)c1ccc(N(CC)C(=O)CSc2nnc(CNc3ccccc3)n2CC)cc1 | > 1 | > 10 | 
35 | CCn1c(CNc2ccccc2)nnc1SCc1nc2cc(Cl)ccc2o1 | > 1 | 2.3 | remaining at 2 h [3]: 92%
36 | CCCC(=O)c1ccc(NC(=O)CSc2nnc(CNc3ccccc3)n2CC)cc1 | 0.23 | 1.1 | 
37 | CCn1c(CNc2ccccc2)nnc1SCc1nc2cc(OC(F)(F)F)ccc2o1 | 0.1 | 0.091 | remaining at 2 h [3]: 100%; Tmax [14]: 19.8 min; Cmax [15]: 190 ng/mL; AUC [16]: 200 ng·h/mL; half-life [17]: 61.2 min; clearance [11]: 52 mL/min/kg; Vd [12]: 1.73 L/kg; bioavailability [18]: 5.4%
38 | CCn1nnc(-c2ccc(NC(=O)CSc3nnc(CNc4ccccc4)n3CC)cc2)n1 | > 1 | > 10 | 
39 | CCn1c(CNc2ccccc2)nnc1SCC(=O)Nc1ccc(C#N)cc1 | > 1 | 5.1 | 
40 | CCOC(=O)c1ccc2c(c1)CCCN2C(=O)CSc1nnc(CNc2ccccc2)n1CC | > 1 | 2.9 | 
41 | CC/C(=N/O)c1ccc2oc(CSc3nnc(CNc4ccccc4)n3CC)nc2c1 | 0.26 | 0.2 | remaining at 2 h [3]: 100%
42 | CCn1c(CNc2ccccc2)nnc1SCC(=O)Nc1ccc(S(C)(=O)=O)cc1 | > 1 | > 10 | 
